This is a sample that favours compounds with a hit; in the whole collection about 2.4% have one here.
S1P4 agonist: activates the human S1P4 receptor. O95977. S1P4-expressing cell line, agonist reporter assay. actives 0.35% (n = 220,000). activation, % at 4.98 µM; in the data active means activation above about 11%;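 further: 0% = DMSO vehicle and 100% = reference agonist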
NPY-Y1 PAM-ag: human NPY-Y1 potentiation or agonism, primary screen | activation, % at 3.6 µM | AID 1304 | NPY-Y1 expressing cells, potentiator/agonist activation | actives 0.37% (n = 220,000) | P25929; in the data active means activation above about 33%, passing the limit was not always enough;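 further: cells stimulated with NPY at EC10 then isoproterenol at EC100; 0% = low agonist plus stimulus and 100% = saturating agonist plus stimulus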
NPY Y2 blocker: antagonists of human neuropeptide Y receptor Y2 | P49146 | NPY-Y2 expressing cells, antagonist mode | inhibition, % at 2.7 µM | actives 0.99% (n = 140,000) | AID 793; in the data active means inhibition above about 17%;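 further: 0% = vehicle with agonist challenge and 100% = reference antagonist with challenge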
S1P4 antagonist: blocks the human S1P4 receptor; O95977; S1P4-expressing cells, antagonist mode, reporter read-out; inhibition, % at 4.98 µM; actives 0.26% (n = 220,000); in the data active means inhibition above about 29%;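 further: 0% = wells stimulated with agonist and 100% = vehicle wells without agonist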
NPY Y1 blocker: NPY-Y1 (human) receptor antagonism | HEK293-CNG Y1 cells, membrane potential fluorescence; NPY at EC95, then isoproterenol | inhibition, % at 3.6 µM | actives 1% (n = 200,000) | AID 1040;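 active means inhibition above the campaign mean inhibition of all tested compounds plus 3 SD, cut at about 20% in these data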;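 further: 0% = DMSO wells given NPY plus isoproterenol and 100% = isoproterenol alone without NPY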
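Material: HEK293 cells with Y1 receptor plus CNG channel; times: compound incubation 1 h at room temperature, readout 45 min post-stimulation; signal: fluorescence, membrane potential probe; read-out basis: fluorescence ratio normalized to % inhibition between controls; benchmarks: full-block control isoproterenol-only wells, zero-block control NPY plus isoproterenol wells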
NPY2 pot ag: potentiators or agonists of human neuropeptide Y receptor Y2. P49146. cells expressing NPY-Y2, potentiator/agonist read-out. activation, % at 3.6 µM. actives 0.45% (n = 220,000); in the data active means activation above about 27%;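 further: cells stimulated with NPY near EC25 plus isoproterenol at EC100; 0% = vehicle plus submaximal agonist and 100% = vehicle plus saturating agonist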
S1P4 ag conf: confirmation of human S1P4 receptor agonists; shares compounds with S1P4 agonist; S1P4 agonist cell-based reporter assay; activation, % at 4.98 µM; actives 7% (n = 740); AID 1523; in the data active means activation above about 12%;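 further: 0% = vehicle and 100% = full reference agonist response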
S1P1 ag: activates human S1P1, counter-screen for S1P4 agonists. shares compounds with S1P4 agonist. S1P1 agonist cell-based assay, activation. activation, % at 4.98 µM. actives 4% (n = 740); in the data active means activation above about 21%;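 further: 0% = vehicle wells and 100% = reference agonist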
Target sequence (P21453 whole entry, looked up): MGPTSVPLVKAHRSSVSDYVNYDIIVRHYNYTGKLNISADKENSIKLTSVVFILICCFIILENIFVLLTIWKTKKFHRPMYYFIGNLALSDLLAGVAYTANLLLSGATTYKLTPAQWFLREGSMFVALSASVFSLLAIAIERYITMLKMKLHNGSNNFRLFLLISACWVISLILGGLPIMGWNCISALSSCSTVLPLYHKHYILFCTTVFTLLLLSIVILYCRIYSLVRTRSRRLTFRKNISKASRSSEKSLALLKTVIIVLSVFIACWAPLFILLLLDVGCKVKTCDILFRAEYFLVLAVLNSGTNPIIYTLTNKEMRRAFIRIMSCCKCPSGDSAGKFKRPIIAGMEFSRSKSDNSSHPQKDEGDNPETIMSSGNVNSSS
S1P4 antag conf: human S1P4 antagonism, confirmation; S1P4-expressing cell line, antagonist mode, reporter read-out; shares compounds with S1P4 antagonist; inhibition, % at 4.98 µM; actives 71% (n = 520); in the data active means inhibition above about 30%
S1P1 antagonist: counter-screen for S1P4 antagonists: antagonists of human S1P1 | inhibition, % at 4.98 µM | cell-based S1P1 antagonist counterscreen, inhibition | actives 37% (n = 520) | AID 1564 | shares compounds with S1P4 antagonist; in the data active means inhibition above about 40%;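 further: receptor stimulated with S1P near its EC80; 0% = agonist stimulated wells and 100% = vehicle only wells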
* hit, by the source's call; / = no result given.

SMILES | S1P4 agonist | NPY-Y1 PAM-ag | NPY Y2 blocker | S1P4 antagonist | NPY Y1 blocker | NPY2 pot ag | S1P4 ag conf | S1P1 ag | S1P4 antag conf | others
N#CC(C#N)=C(N)c1cccnc1 | -1.1 | 5.9 | / | 1.1 | 0.9 | -7.3 | / | / | /
Cc1ccc2cc3cc(C(=O)N4CCC5(CC4)OCCO5)oc3nc2c1 | 3.3 | -24.9 | -1.2 | -21.1 | 5.1 | -1.0 | / | / | /
C[C@@H]1O[C@@H](O[C@H]2C[C@@H](O)[C@]3(CO)[C@H]4[C@H](O)C[C@]5(C)[C@@H](C6=CC(=O)OC6)CC[C@]5(O)[C@@H]4CC[C@]3(O)C2)[C@H](O)[C@H](O)[C@H]1O | -2.8 | -79.1 | 21.9* | 32.5* | 33.8* | -22.0 | / | / | 58.5* | S1P1 antagonist=3.8
Cn1nnc(CC[N+](C)(C)C)n1 | -0.6 | -6.7 | / | 9.7 | / | -14.9 | / | / | /
COCCCNC(=O)c1c(NC(=O)c2ccccc2Cl)n(Cc2ccccc2)c2nc3ccccc3nc12 | 11.9* | 7.1 | 2.4 | -8.6 | 13.6 | -21.1 | -0.1 | 1.7 | /
C[n+]1ccc(-c2ccncc2)cc1 | 11.5* | -0.6 | 1.4 | 5.9 | -3.9 | -2.8 | -2.2 | -8.0 | /
O=c1[nH]sc2cc(F)ccc12 | -0.8 | 13.8 | / | 30.7* | -4.3 | -6.9 | / | / | 90.7* | S1P1 antagonist=45.8*
CN1C(=O)N(C)C(=O)C(CCc2ccncc2)(Cc2ccc3c(c2)OCO3)C1=O | -2.5 | 5.8 | 0.8 | 16.0 | 0.4 | 2.8 | / | / | /
COC(=O)C[C@]1(C(=O)OC)CN(C#N)N(c2ccc(Cl)cc2)C12c1ccccc1-c1ccccc12 | -0.8 | 7.0 | 2.3 | 55.4* | 7.5 | -4.6 | / | / | 120.1* | S1P1 antagonist=87.5*
CCOC(=O)c1c(C)n(Cc2ccco2)c2ccc(O)cc12 | 0.6 | -3.8 | 2.5 | 7.6 | 2.0 | -3.5 | / | / | /
N=C1c2ccccc2CN1CC(=O)c1ccccc1 | -1.8 | 2.0 | 3.8 | -4.8 | 3.9 | -4.2 | / | / | /
S=C1CN=C(c2ccccc2Cl)c2cc(Cl)ccc2N1 | 26.8* | 1.5 | 7.5 | -0.1 | -0.6 | 7.4 | -2.3 | -4.7 | /
CN1CCC2(CC1)CC(NC=O)c1ccccc1O2 (configuration not stated) | 12.5* | 4.5 | / | -1.8 | 14.8 | -20.4 | -1.5 | -7.5 | /
CN[C@H]1C[C@H]2O[C@@](C)([C@H]1OC)n1c3ccccc3c3c4c(c5c6ccccc6n2c5c31)C(=O)NC4 | -5.2 | -57.3 | 30.1* | 105.5* | 54.3* | 16.0 | / | / | 117.3*
O=P1(Nc2cccnc2)COc2ccccc2OC1 | 3.0 | 1.2 | 0.8 | -11.9 | 4.2 | -9.0 | / | / | /
O=C(CNC(=O)OCc1ccccc1)Nc1ccc(Br)cc1C(=O)c1ccccc1Cl | 0.2 | -13.3 | 6.3 | 8.2 | 2.4 | -5.9 | / | / | /

Screens (PubChem BioAssay)
